For test [1], the target named is full-length Munc13-1 protein incorporating the W22K mutation (W588 K) (Rattus norvegicus, UniProt Q62768, W588K). To be noted: in vitro binding conditions as for full-length WT. A digest of the protocol:
(§1)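 Rat full-length Munc13-1 (WT or W588 mutant) was expressed as an N-terminal Halo fusion in transfected HEK-293 cells and harvested after one day. It was purified on Halo-link resin, released with TEV protease and stored in 30% glycerol at –80 °C. [3H]PDBu saturation binding used 100 μg/mL lipid (100% PS) and 0.1 mM Ca2+. Kd came from saturation/Scatchard analysis; triplicate points, 3–6 experiments, mean ± SEM.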

The target of a further test is Munc13-1 WT C1 domain (Rattus norvegicus, UniProt Q62768). Kind of test: In vitro [^3H]PDBu binding assay, GST-tagged C1 domain. To be noted: for Kd: 100 μg/mL lipid.
The target in test [2] is full-length Munc13-1 wild-type protein (Rattus norvegicus, UniProt Q62768). Type of test: binding. To be noted: 100 μg/mL lipid (100% PS), 0.1 mM Ca2+. A digest of the protocol:
as §1

Test [3] addresses full-length Munc13-1 mutated at W588D (Rattus norvegicus, UniProt Q62768, W588D). The format is binding. To be noted: preparation from cells expressing the mutant.
Test [4] concerns the target Munc13-1 W22A mutant C1 domain. Kind of test: In vitro [^3H]PDBu binding assay, GST-tagged C1 domain. More on the design: species or system rat.
In test [5] the target is Munc13-1 W22A mutant C1 domain (Rattus norvegicus, UniProt Q62768, W588A). The description is as above. To be noted: 100 μg/mL lipid, 0.1 mM Ca2+.
Test [6] deals with Munc13-1 W22K mutant C1 domain. The description is as above. Also on record: species or system rat.
Test [7] addresses Munc13-1 W22K mutant C1 domain (Rattus norvegicus, UniProt Q62768, W588K). The test is described as above. To be noted: 100 μg/mL lipid, 0.1 mM Ca2+.
Test [8] has as its target full-length GFP-Munc13-1 W599D (Rattus norvegicus, UniProt Q62768, W588D). Nature of the test: PMA-induced membrane translocation, confocal microscopy of Neuro-2a cells. To be noted: 1000 nM PMA, 0-8 min, vs wild-type. The format is cell-based. In a few lines: (§2)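 EGFP-tagged full-length rat Munc13-1 mutants were made by site-directed mutagenesis. Neuro-2a cells (passage 2–15; RPMI-1640, 10% FBS, 2 mM L-glutamine; 37 °C) were transfected with Lipofectamine 3000. After 24 h, cells went into phenol-red-free DMEM with 1% FBS. PMA (1000 nM) was added at time 0, with confocal imaging every 20 s (ex 488 nm, em 500–530 nm). Membrane/cytoplasm intensity ratio used three ~5 μm2 regions at 0, 2, 4 and 8 min; 3 cells × 3 experiments, mean ± SEM.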

Test [9] concerns the target GFP-tagged full-length Munc13-1 (Rattus norvegicus, UniProt Q62768). Kind of test: Translocation after PMA treatment, confocal microscopy of LNCaP cells. The format is cell-based. A digest of the protocol:
(§3)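 LNCaP cells (passage 2–15; RPMI-1640, 10% FBS, 2 mM L-glutamine) were grown to 75% confluency and transfected with Lipofectamine plus Plus reagent 24 h after plating. They expressed GFP-tagged rat Munc13-1 C1 domain or GFP-tagged full-length protein. After a further 24 h, cells were moved to phenol-red-free DMEM with 1% FBS. PMA (100 or 1000 nM) was added and localization was followed by live confocal imaging (GFP ex 488 nm); 3 independent experiments.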

Test [10] addresses GFP tagged Munc13-1 C1 domain (Rattus norvegicus, UniProt Q62768). The description is as above. The format is cell-based. In a few lines: as §3
The target of test [11] is full-length GFP-Munc13-1 W588K (Rattus norvegicus, UniProt Q62768, W588K). Kind of test: PMA-induced membrane translocation, confocal microscopy of Neuro-2a cells. To be noted: 1000 nM PMA, 0-8 min, vs wild-type. Type of test: cell-based.
Test [12] deals with full-length GFP-Munc13-1 W588F (Rattus norvegicus, UniProt Q62768, W588F). The test is described as above. Type of test: cell-based. To be noted: 1000 nM PMA, 0-8 min, vs wild-type.
In test [13] the target is full-length GFP-Munc13-1 W588Y (Rattus norvegicus, UniProt Q62768, W588Y). Nature of the test: PMA-induced membrane translocation, confocal microscopy of Neuro-2a cells. Type of test: cell-based. To be noted: 1000 nM PMA, 0-8 min, vs wild-type. In a few lines:
as §2

The target in test [14] is full-length GFP-Munc13-1 W588A (Rattus norvegicus, UniProt Q62768, W588A). Described as above. Type of test: cell-based. To be noted: 1000 nM PMA, 0-8 min, vs wild-type. In a few lines:
as §2

In a further test the test system is W22G of PKCδ C1B. To be noted: 100% PS; cited from earlier work.
The test system of a further test is W22G of PKCθ C1B. To be noted: 100% PS; cited from earlier work.
The test system of a further test is PKCδ C1B W22R. To be noted: PS concentration 10%; cited from earlier work.

As usually defined, the Kd is the equilibrium constant for the complex coming apart. The low end stands for a tighter complex, the high end for a looser complex.

Where only a bound is given, the exact number is not on record here.

For `CCCC(=O)O[C@@H]1[C@@H](C)[C@@]2(O)[C@@H](C=C(CO)C[C@]3(O)C(=O)C(C)=C[C@@H]23)[C@@H]2C(C)(C)[C@]12OC(=O)CCC` [[^3H]PDBu, [20-^3H]Phorbol 12,13-dibutyrate], the Kd in test [1] was 3.3 ± 1.2 nM; on Munc13-1 WT C1 domain (Lipid 20:80 PS:PC, 0.1 mM Ca2+), 32.5 ± 2.6 nM; on Munc13-1 WT C1 domain (Lipid 100:0 PS:PC, 0.1 mM Ca2+) it was 98 ± 36 nM; in test [2], 3.7 ± 0.32 nM; in [5] (Lipid 20:80 PS:PC), over 1000 nM; in test [5] (Lipid 100:0 PS:PC), 460 ± 260 nM. Moreover, the dissociation constant Kd in test [7] (Lipid 20:80 PS:PC) stood at 420 ± 120 nM; in test [7] (Lipid 100:0 PS:PC) it was 160 ± 20 nM. For the same molecule, the “amount of [^3H]PDBu bound at 100% PS relative to that at 20% PS” value at Munc13-1 WT C1 domain (5 nM [^3H]PDBu, 100 μg/mL phospholipid, 0.1 mM Ca2+) was “less than 15%”. For the same molecule, on Munc13-1 WT C1 domain (100% PS), the “fold weaker binding affinity than that of the C1b domain of PKCδ” value is 100 fold. Further, the “[^3H]PDBu binding” value in [3] was “did not see any binding”. The “Kd(mutant)/Kd(WT)” value was over 31 in test [4] (Lipid 20:80 PS:PC), 4.7 in [4] (Lipid 100:0 PS:PC), 13 in test [6] (Lipid 20:80 PS:PC) and 1.6 in test [6] (Lipid 100:0 PS:PC).
As for `CCCCCCCCCCCCCC(=O)O[C@@H]1[C@@H](C)[C@@]2(O)[C@@H](C=C(CO)C[C@]3(O)C(=O)C(C)=C[C@@H]23)[C@@H]2C(C)(C)[C@]12OC(C)=O` [PMA, phorbol 12-myristate 13-acetate], the “translocation in response to PMA” value in test [8] is on record as “totally abolished”; in test [11], “did not significantly influence the translocation”; in test [12], “did not significantly influence the translocation”; in test [13] it was “delayed”; in test [14], “significantly decreased translocation”. Besides, in [9], the “translocation of full-length Munc13-1” value is given as “translocated to the plasma membrane”. For the same molecule, the “translocation of GFP-C1 domain” value is on record as “Translocation was not observed” in test [10] (100 nM PMA) and “translocated within 10 min from the nucleus to internal membranes but not to the plasma membrane” in test [10] (1000 nM PMA).
For the molecule `CCCCCCCCCCCCCC(=O)O[C@@H]1[C@@H](C)[C@@]2(O)[C@@H](C=C(CO)C[C@]3(O)C(=O)C(C)=C[C@@H]23)[C@@H]2C(C)(C)[C@]12OC(C)=O` [phorbol ester], the “fold reduction in phorbol ester affinity as compared to WT” value in the test with W22G of PKCδ C1B is recorded as 31 fold; in the test with W22G of PKCθ C1B, 8 fold. The Kd came out at 98 nM at Munc13-1 WT C1 domain (Lipid 100:0 PS:PC, 0.1 mM Ca2+) and 3.7 nM in [2]. The “fold reduced phorbol ester affinity as compared to the WT” value with PKCδ C1B W22R is 9 fold. Also, the “Kd(mutant)/Kd(WT)” value in test [4] (Lipid 100:0 PS:PC) is ~ 5; in test [6] (Lipid 20:80 PS:PC) it was 13; in test [6] (Lipid 100:0 PS:PC), 1.6.
